Data: ChEMBL document CHEMBL3580660, “Synthesis and Biological Evaluation of Novel Olean-28,13β-lactams as Potential Antiprostate Cancer Agents” (J Med Chem, 2015)
The source made the active and inactive calls. No cut-off for these calls is given here.

Key:
DU-145 [1] = test: Induction of apoptosis in human DU145 cells assessed as reduction in Bcl2 expression at 0.08 to 0.32 uM after 24 hrs by Western blot analysis; format: functional, cell-based
In short: (§1)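 DU-145 cells (5 × 10^5/well) in 10% FCS Ham's F-12K overnight, treated in duplicate with compound or vehicle 24 h; lysed (Tris pH 8, EGTA, NaCl, NP-40, Triton X-100), protein by BCA. Blots blocked in 5% milk, probed for AKT, p-AKT Ser473, mTOR, p-mTOR Ser2448, Bax, Bcl-2, β-actin; ECL detection, densitometry relative to control; three separate experiments.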

DU-145 [2] = test: Induction of apoptosis in human DU145 cells assessed as increase in Bax to Bcl2 ratio at 0.08 to 0.32 uM after 24 hrs by Western blot analysis; format: functional, cell-based; in short: as §1
DU-145 [3] = test: Effect on Akt protein expression in human DU145 cells at 0.08 to 0.32 uM after 24 hrs by Western blot analysis; format: functional, cell-based; in short: as §1
[4] = Reduction in phosphorylated Akt protein expression in human DU145 cells at 0.08 to 0.32 uM after 24 hrs by Western blot analysis; format: functional, cell-based; conditions: DU-145; in short: as §1
[5] = Half life in human liver microsomes by LC-MS/MS analysis; format: ADME
In short: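 Human liver microsomes at 0.2 mg/mL protein in 100 mM potassium phosphate−MgCl2 buffer pH 7.4, compound 5 μM with NADPH system at 37 °C; stopped with acetonitrile at 0, 5, 10, 15, 30, 60 min. After centrifugation, remaining compound quantified by LC−MS/MS to derive t1/2; mean ± SD.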

[6] = Apparent permeability across apical to basolateral side in human Caco2 cells at 0.5 uM measured after 30 mins by LC-MS/MS analysis; format: ADME, cell-based; conditions: Caco-2
In short: (§2)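 Caco2 monolayers (passages 20−40) grown 21 days at 37 °C, 5% CO2; integrity checked by TEER. Test drug 0.5 μM applied in triplicate, apical pH 6.8, basolateral pH 7.4, 37 °C for 30 min, A→B and B→A. Donor and receiver sampled, concentration by LC−MS/MS; Papp calculated; efflux ratio = Papp B→A / Papp A→B.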

[7] = Apparent permeability across basolateral to apical side in human Caco2 cells at 0.5 uM measured after 30 mins by LC-MS/MS analysis; format: ADME, cell-based; conditions: Caco-2; in short: as §2
DU-145 [8] = test: Antiproliferative activity against human DU145 cells after 72 hrs by CCK8 assay; format: functional, cell-based; conditions: DU-145, 72 h
In short: (§3)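 CCK-8 assay: DU-145, H460, Bxpc-3, BEL-7404 and nontumor WPMY-1 cells seeded at 5 × 10^3 cells/well in 10% FCS DMEM overnight, then exposed in triplicate to 0.041−10 μM for 72 h. CCK-8 added for final 30 min, absorbance 450 nm; inhibition relative to medium-only controls after background subtraction; IC50 as concentration giving 50% inhibition.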

[9] = Antiproliferative activity against human WPMY-1 cells after 72 hrs by CCK8 assay; format: functional, cell-based; conditions: WPMY-1, 72 h; in short: as §3
Mus musculus [10] = test: Acute toxicity in ICR mouse assessed as mortality at 800 mg/kg, oral gavage after 4 to 14 days; format: organism-based; conditions: in vivo
In short: (§4)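 ICR mice of both sexes, 7 weeks old, held under SPF conditions. Each got one gavage dose (800, 640, 512, 409.6 or 327.8 mg/kg) or vehicle, n = 8 per group. Deaths were recorded at 1 h, 4 h, 3 d and 4–14 d. Behaviour, water and food intake, body weight and activity were followed to day 14. LD50 given with 95% confidence limits.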

Mus musculus [11] = test: Acute toxicity in ICR mouse assessed as mortality at 512 mg/kg, oral gavage after 4 hrs; format: organism-based; conditions: in vivo; in short: as §4
Mus musculus [12] = test: Acute toxicity in ICR mouse assessed as mortality at 512 mg/kg, oral gavage after 4 to 14 days; format: organism-based; conditions: in vivo; in short: as §4
Mus musculus [13] = test: Acute toxicity in ICR mouse assessed as mortality at 409.6 mg/kg, oral gavage after 1 hr; format: organism-based; conditions: in vivo; in short: as §4
Mus musculus [14] = test: Acute toxicity in ICR mouse assessed as mortality at 409.6 mg/kg, oral gavage after 4 hrs; format: organism-based; conditions: in vivo; in short: as §4
Mus musculus [15] = test: Acute toxicity in ICR mouse assessed as mortality at 327.8 mg/kg, oral gavage after 3 days; format: organism-based; conditions: in vivo, 72 h; in short: as §4
Mus musculus [16] = test: Acute toxicity in ICR mouse assessed as total mortality at […] mg/kg, oral gavage up to 14 days; format: organism-based; conditions: in vivo, 336 h; in short: as §4
[17] = Acute toxicity in ICR mouse assessed as survival at 800 mg/kg, oral gavage on day 14; format: organism-based; conditions: in vivo; in short: as §4
[18] = Acute toxicity in ICR mouse assessed as survival at 512 mg/kg, oral gavage on day 14; format: organism-based; conditions: in vivo; in short: as §4
[19] = Acute toxicity in ICR mouse assessed as survival at 409.6 mg/kg, oral gavage on day 14; format: organism-based; conditions: in vivo; in short: as §4
[20] = Acute toxicity oral gavage treated in ICR mouse assessed as mortality measured up to 14 days; format: organism-based; conditions: in vivo; in short: as §4
DU-145 [21] = test: Anticancer activity against human DU145 cells xenografted in BALB/c mouse assessed as decrease in tumor growth at 8.5 mg/kg, oral gavage for 21 days relative to vehicle treated control; format: functional; conditions: DU-145, po, 504 h
In short: (§5)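 Male BALB/c nude mice (6−8 weeks, 18−22 g) implanted subcutaneously on right axillary flank with 2 × 10^6 DU-145 cells in 0.1 mL saline. At 100 ± 30 mm3 tumors, randomized (n = 5/group) to daily gavage for 21 days; vehicle DMSO/Cremphor EL/PBS 1:1:8. Tumor volume every 3 days; tumors excised and weighed at end; TGI from mean tumor weights vs vehicle; body weight tracked.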

DU-145 [22] = test: Anticancer activity against human DU145 cells xenografted in BALB/c mouse assessed as decrease in tumor growth at 17 mg/kg, oral gavage for 21 days relative to vehicle treated control; format: functional; conditions: DU-145, po, 504 h; in short: as §5
Mus musculus [23] = test: Toxicity in human DU145 cells xenografted in BALB/c mouse assessed as change in body weight at 17 mg/kg, oral gavage for 21 days relative to vehicle treated control; format: organism-based, DU-145; conditions: in vivo, 504 h; in short: as §5
DU-145 [24] = test: Induction of cell cycle arrest in human DU145 cells assessed as cells accumulation at G0/G1 phase at 0.08 uM after 24 hrs by propidium iodide staining-based flow cytometry (reference value: 54%); format: functional
DU-145 [25] = test: Induction of cell cycle arrest in human DU145 cells assessed as cells accumulation at S phase at 0.08 uM after 24 hrs by propidium iodide staining-based flow cytometry (reference value: 24%); format: functional
DU-145 [26] = test: Induction of cell cycle arrest in human DU145 cells assessed as cells accumulation at G2/M phase at 0.08 uM after 24 hrs by propidium iodide staining-based flow cytometry (reference value: 22%); format: functional
DU-145 [27] = test: Induction of cell cycle arrest in human DU145 cells assessed as cells accumulation at G2/M phase at 0.16 uM after 24 hrs by propidium iodide staining-based flow cytometry (reference value: 22%); format: functional
DU-145 [28] = test: Induction of apoptosis in human DU145 cells assessed as chromatin condensation and fragmentation at 0.08 to 0.32 uM after 24 hrs by Hoechst staining-based fluorescence microscopy; format: functional, cell-based
In short: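 DU-145 cells exposed 24 h to compound or vehicle (0.1% DMSO), fixed in methanol 30 min, stained with 1 mg/mL Hoechst 33258, and scored under fluorescence microscope for chromatin condensation and nuclear fragmentation; three separate experiments.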

**Q.** Which results are given for `CC1(C)CC[C@]23CC[C@@]4(C)[C@]5(C)CC[C@H]6C(C)(C)C(=O)C(C#N)=C[C@]6(C)C5=CC(=O)[C@@]4([C@@H]2C1)N(C1CCCCC1)C3=O`?
**A.** inhibition (DU-145 [1]): Active; Activity (DU-145 [2]): Active; Activity (DU-145 [3]): inactive; inhibition [4]: Active; half-life [5]: 39 min; Papp A→B at 0.5 h, 0.5 µM [6]: 0.045 ×10⁻⁶ cm/s; Papp B→A at 0.5 h, 0.5 µM [7]: 0.059 ×10⁻⁶ cm/s; IC50 (DU-145 [8]): 390 nM; IC50 [9]: 6.09 µM; Activity (Mus musculus [10]): Non-toxic; Activity (Mus musculus [11]): Non-toxic; Activity (Mus musculus [12]): Non-toxic; Activity (Mus musculus [13]): Non-toxic; Activity (Mus musculus [14]): Non-toxic; Activity (Mus musculus [15]): Non-toxic; Activity (Mus musculus [16]): Toxic; survival at 14 day [17]: 0%; survival at 14 day [18]: 63%; survival at 14 day [19]: 88%; LD50 at 336 h [20]: 541 mg/kg; inhibition in vivo at 8.5 mg/kg (DU-145 [21]): 30%; inhibition in vivo at 17 mg/kg (DU-145 [22]): 62%; Activity (Mus musculus [23]): Non-toxic; Activity (DU-145 [24]): 56%; Activity (DU-145 [25]): 25%; Activity (DU-145 [26]): 19%; Activity (DU-145 [27]): 22%; Activity (DU-145 [28]): Active
